Reference: ChEMBL document CHEMBL2396629, “Synthesis and biological evaluation of 4,5-dihydro-1H-pyrazole derivatives as potential nNOS/iNOS selective inhibitors. Part 2: Influence of diverse substituents in both the phenyl moiety and the acyl group” (Bioorg Med Chem, 2013)

Assays:
[1] = target: Nitric oxide synthase, inducible (Homo sapiens) (UniProt P35228); experiment: Inhibition of recombinant iNOS (unknown origin) assessed as conversion of L-[3H]-arginine to L-[3H]-citrulline at 1 mM after 30 mins
In short: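 Recombinant iNOS was tested with each compound at 1 mM. Activity is expressed relative to control and reported as % inhibition. Each value is the mean of three experiments, each run in triplicate.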

Nitric oxide synthase 1 [2] = target: T1, Nitric oxide synthase 1 (Homo sapiens, UniProt P29475); experiment: Inhibition of recombinant nNOS (unknown origin) assessed as conversion of L-[3H]-arginine to L-[3H]-citrulline at 1 mM after 30 mins
In short: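 Recombinant nNOS (21.05 nmol/min/mg) in 25 mM Tris-HCl pH 7.6 with DTT, H4-biopterin, FAD, inosine, BSA, CaCl2, L-arginine and 50 nM L-[3H]-arginine. Compound at 1 mM; 37 °C, 30 min. Stopped with cold HEPES/EGTA/L-citrulline pH 5.5, Dowex-50W (Na+) separation, [3H]-citrulline by scintillation. NADPH-omitted blank subtracted. Mean of three experiments in triplicate.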

Nitric oxide synthase 1 [3] = target: T1, Nitric oxide synthase 1; experiment: Inhibition of recombinant nNOS (unknown origin) assessed as conversion of L-[3H]-arginine to L-[3H]-citrulline after 30 mins
In short: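 Bredt–Snyder radiometric citrulline assay using recombinant nNOS in 25 mM Tris-HCl pH 7.6 with DTT, H4-biopterin, FAD, inosine, BSA, 0.1 mM CaCl2, L-arginine and 50 nM L-[3H]-arginine. Incubated at 37 °C for 30 min, then Dowex-50W separation and scintillation counting. Blank without NADPH subtracted. IC50 given in mM.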

Sequence of Nitric oxide synthase, inducible (Homo sapiens) (P35228 whole entry): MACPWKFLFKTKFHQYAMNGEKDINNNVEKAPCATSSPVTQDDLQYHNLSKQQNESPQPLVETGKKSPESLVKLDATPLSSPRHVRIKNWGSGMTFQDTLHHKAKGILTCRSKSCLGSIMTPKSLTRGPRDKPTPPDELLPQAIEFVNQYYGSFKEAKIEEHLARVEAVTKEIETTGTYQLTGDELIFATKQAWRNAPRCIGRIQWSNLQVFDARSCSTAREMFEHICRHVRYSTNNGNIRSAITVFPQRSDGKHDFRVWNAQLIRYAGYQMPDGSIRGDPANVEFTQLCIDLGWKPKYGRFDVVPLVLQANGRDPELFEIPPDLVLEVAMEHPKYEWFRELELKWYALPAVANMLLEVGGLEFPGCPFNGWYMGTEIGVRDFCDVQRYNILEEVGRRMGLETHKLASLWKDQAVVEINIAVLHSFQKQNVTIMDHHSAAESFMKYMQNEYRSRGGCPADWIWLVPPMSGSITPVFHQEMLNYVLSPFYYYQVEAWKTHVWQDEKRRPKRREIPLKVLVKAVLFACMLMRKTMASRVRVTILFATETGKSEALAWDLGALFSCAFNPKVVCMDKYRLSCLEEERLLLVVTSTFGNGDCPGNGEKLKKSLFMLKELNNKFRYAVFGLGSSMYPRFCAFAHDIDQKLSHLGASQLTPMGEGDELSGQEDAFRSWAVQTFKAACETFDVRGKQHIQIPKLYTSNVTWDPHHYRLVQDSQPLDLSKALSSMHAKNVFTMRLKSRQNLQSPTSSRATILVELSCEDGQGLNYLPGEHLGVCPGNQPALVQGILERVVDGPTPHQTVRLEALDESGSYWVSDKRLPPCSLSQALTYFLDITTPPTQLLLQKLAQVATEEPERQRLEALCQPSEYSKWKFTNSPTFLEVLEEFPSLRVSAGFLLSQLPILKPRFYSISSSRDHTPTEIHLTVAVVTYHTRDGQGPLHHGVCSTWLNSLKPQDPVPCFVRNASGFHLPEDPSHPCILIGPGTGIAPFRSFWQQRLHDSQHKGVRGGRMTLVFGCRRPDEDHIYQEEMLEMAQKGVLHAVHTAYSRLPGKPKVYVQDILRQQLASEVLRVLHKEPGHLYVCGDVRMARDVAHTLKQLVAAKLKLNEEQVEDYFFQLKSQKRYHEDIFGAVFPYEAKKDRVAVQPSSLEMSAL
T1 sequence (P29475 whole entry): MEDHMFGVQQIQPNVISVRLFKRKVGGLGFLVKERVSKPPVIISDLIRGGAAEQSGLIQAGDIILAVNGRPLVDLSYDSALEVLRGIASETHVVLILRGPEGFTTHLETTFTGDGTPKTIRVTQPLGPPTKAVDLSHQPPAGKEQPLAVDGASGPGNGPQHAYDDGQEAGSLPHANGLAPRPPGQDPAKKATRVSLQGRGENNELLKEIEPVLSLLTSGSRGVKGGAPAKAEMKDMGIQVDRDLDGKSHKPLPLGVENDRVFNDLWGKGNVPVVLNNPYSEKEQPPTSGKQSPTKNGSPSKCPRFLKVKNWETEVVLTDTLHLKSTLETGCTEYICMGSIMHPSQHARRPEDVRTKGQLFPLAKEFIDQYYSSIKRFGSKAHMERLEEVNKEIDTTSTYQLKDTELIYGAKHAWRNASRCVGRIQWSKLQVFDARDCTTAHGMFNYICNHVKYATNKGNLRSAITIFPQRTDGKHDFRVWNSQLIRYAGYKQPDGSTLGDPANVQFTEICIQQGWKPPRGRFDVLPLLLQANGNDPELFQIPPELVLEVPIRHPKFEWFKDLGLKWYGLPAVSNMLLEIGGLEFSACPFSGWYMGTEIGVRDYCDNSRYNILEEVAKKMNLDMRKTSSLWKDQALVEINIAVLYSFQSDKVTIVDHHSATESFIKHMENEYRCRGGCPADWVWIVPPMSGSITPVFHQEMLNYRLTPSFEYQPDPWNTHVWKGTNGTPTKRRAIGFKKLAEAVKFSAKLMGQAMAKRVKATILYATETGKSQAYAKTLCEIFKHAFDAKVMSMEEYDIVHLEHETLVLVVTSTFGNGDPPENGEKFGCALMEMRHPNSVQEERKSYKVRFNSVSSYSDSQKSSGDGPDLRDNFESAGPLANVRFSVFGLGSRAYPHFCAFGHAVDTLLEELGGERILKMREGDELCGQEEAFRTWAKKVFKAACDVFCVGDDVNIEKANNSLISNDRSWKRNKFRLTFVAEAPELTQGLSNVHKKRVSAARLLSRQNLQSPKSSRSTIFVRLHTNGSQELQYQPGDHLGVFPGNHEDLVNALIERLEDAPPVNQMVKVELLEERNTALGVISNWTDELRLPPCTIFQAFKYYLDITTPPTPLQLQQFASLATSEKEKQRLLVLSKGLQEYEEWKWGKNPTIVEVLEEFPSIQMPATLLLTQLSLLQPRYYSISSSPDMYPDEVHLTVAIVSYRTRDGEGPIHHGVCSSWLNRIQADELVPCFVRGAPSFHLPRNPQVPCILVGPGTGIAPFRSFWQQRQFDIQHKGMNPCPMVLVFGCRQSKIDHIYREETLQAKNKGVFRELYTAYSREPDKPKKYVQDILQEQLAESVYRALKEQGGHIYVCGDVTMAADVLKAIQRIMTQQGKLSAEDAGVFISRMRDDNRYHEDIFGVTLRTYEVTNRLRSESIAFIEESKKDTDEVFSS

COc1cc(N)c(C2=NN(C(=O)c3ccccc3)CC2)c(OC)c1OC
inhibition [1]: 8.14% | inhibition (Nitric oxide synthase 1 [2]): 62.9% | IC50 (Nitric oxide synthase 1 [3]): 530 µM

CCC(=O)N1CCC(c2cc(OC)ccc2N)=N1
inhibition [1]: 20.4% | inhibition (Nitric oxide synthase 1 [2]): 53.3%

Nc1ccccc1C1=NN(C(=O)CCc2ccccc2)CC1
inhibition [1]: 5.64% | inhibition (Nitric oxide synthase 1 [2]): 7.36%

CCC(=O)N1CCC(c2ccccc2N)=N1
inhibition [1]: 6.88% | inhibition (Nitric oxide synthase 1 [2]): 36.5%

CC(=O)N1CCC(c2ccccc2N)=N1
inhibition [1]: 7.73% | inhibition (Nitric oxide synthase 1 [2]): 33.7%

Nc1ccccc1C1=NN(C(=O)Cc2ccccc2)CC1
inhibition [1]: 2.31% | inhibition (Nitric oxide synthase 1 [2]): 2.68%

CCCCC(=O)N1CCC(c2cc(OC)ccc2N)=N1
inhibition [1]: 0.18% | inhibition (Nitric oxide synthase 1 [2]): 49.8%

COc1ccc(N)c(C2=NN(C(=O)C3CCCCC3)CC2)c1
inhibition [1]: 13.2% | inhibition (Nitric oxide synthase 1 [2]): 62.2%

COc1cc(N)c(C2=NN(C(=O)c3ccccc3)CC2)cc1OC
inhibition [1]: 28.9% | inhibition (Nitric oxide synthase 1 [2]): 25.1%

COc1cc(N)c(C2=NN(C(=O)CCc3ccccc3)CC2)cc1OC
inhibition [1]: 23.7% | inhibition (Nitric oxide synthase 1 [2]): 55.3% | IC50 (Nitric oxide synthase 1 [3]): 880 µM

COc1cc(N)c(C2=NN(C(=O)C3CC3)CC2)cc1OC
inhibition [1]: 25.2% | inhibition (Nitric oxide synthase 1 [2]): 19.6%

COc1cc(N)c(C2=NN(C(=O)Cc3ccccc3)CC2)c(OC)c1OC
inhibition [1]: 23.4% | inhibition (Nitric oxide synthase 1 [2]): 48.4%

CCCC(=O)N1CCC(c2cc(OC)ccc2N)=N1
inhibition [1]: 13.1% | inhibition (Nitric oxide synthase 1 [2]): 34.7%

Nc1ccc(Cl)cc1C1=NN(C(=O)C2CC2)CC1
inhibition [1]: 18.9% | inhibition (Nitric oxide synthase 1 [2]): 70.2%

Nc1ccc(Cl)cc1C1=NN(C(=O)CCc2ccccc2)CC1
inhibition [1]: 31.4% | inhibition (Nitric oxide synthase 1 [2]): 32.4%

COc1ccc(N)c(C2=NN(C(=O)CCc3ccccc3)CC2)c1
inhibition [1]: 21.2% | inhibition (Nitric oxide synthase 1 [2]): 25.9%

Nc1ccc(Cl)cc1C1=NN(C(=O)Cc2ccccc2)CC1
inhibition [1]: 34.6% | inhibition (Nitric oxide synthase 1 [2]): 18.2%

Nc1cc(Cl)c(Cl)cc1C1=NN(C(=O)c2ccccc2)CC1
inhibition [1]: 36.1% | inhibition (Nitric oxide synthase 1 [2]): 0.62%

COc1ccc(N)c(C2=NN(C(=O)c3ccccc3)CC2)c1
inhibition [1]: 12.2% | inhibition (Nitric oxide synthase 1 [2]): 58.9%

Nc1ccccc1C1=NN(C(=O)C2CC2)CC1
inhibition [1]: 14.8% | inhibition (Nitric oxide synthase 1 [2]): 38.8%

Nc1cc(Cl)c(Cl)cc1C1=NN(C(=O)Cc2ccccc2)CC1
inhibition [1]: 49.2% | inhibition (Nitric oxide synthase 1 [2]): 21.6%

COc1ccc(N)c(C2=NN(C(=O)C3CCCC3)CC2)c1
inhibition [1]: 1.85% | inhibition (Nitric oxide synthase 1 [2]): 49.9%

COc1ccc(N)c(C2=NN(C(=O)C3CC3)CC2)c1
inhibition [1]: 19.9% | inhibition (Nitric oxide synthase 1 [2]): 62.2%

CCC(=O)N1CCC(c2cc(Cl)ccc2N)=N1
inhibition [1]: 13.7% | inhibition (Nitric oxide synthase 1 [2]): 46.1%

CCCC(=O)N1CCC(c2cc(Cl)ccc2N)=N1
inhibition [1]: 0.29% | inhibition (Nitric oxide synthase 1 [2]): 34.4%

COc1cc(N)c(C2=NN(C(=O)CCc3ccccc3)CC2)c(OC)c1OC
inhibition [1]: 18.3% | inhibition (Nitric oxide synthase 1 [2]): 82.5% | IC50 (Nitric oxide synthase 1 [3]): 400 µM

COc1ccc(N)c(C2=NN(C(=O)Cc3ccccc3)CC2)c1
inhibition [1]: 15% | inhibition (Nitric oxide synthase 1 [2]): 0.03%

Nc1ccc(Cl)cc1C1=NN(C(=O)c2ccccc2)CC1
inhibition [1]: 17% | inhibition (Nitric oxide synthase 1 [2]): 61.1%

Nc1ccccc1C1=NN(C(=O)c2ccccc2)CC1
inhibition [1]: 8.7% | inhibition (Nitric oxide synthase 1 [2]): 57%

COc1cc(N)c(C2=NN(C(=O)C3CC3)CC2)c(OC)c1OC
inhibition [1]: 30.1% | inhibition (Nitric oxide synthase 1 [2]): 0.05%

COc1cc(N)c(C2=NN(C(=O)Cc3ccccc3)CC2)cc1OC
inhibition [1]: 21% | inhibition (Nitric oxide synthase 1 [2]): 35.1%

COc1ccc(N)c(C2=NN(C(=O)C3CCC3)CC2)c1
inhibition [1]: 1.91% | inhibition (Nitric oxide synthase 1 [2]): 38.3%

Nc1cc(Cl)c(Cl)cc1C1=NN(C(=O)C2CC2)CC1
inhibition [1]: 15.5% | inhibition (Nitric oxide synthase 1 [2]): 50.5%

CC(=O)N1CCC(c2cc(Cl)ccc2N)=N1
inhibition [1]: 1.03% | inhibition (Nitric oxide synthase 1 [2]): 47.6%

COc1ccc(N)c(C2=NN(C(C)=O)CC2)c1
inhibition [1]: 20.4% | inhibition (Nitric oxide synthase 1 [2]): 38%

Nc1cc(Cl)c(Cl)cc1C1=NN(C(=O)CCc2ccccc2)CC1
inhibition [1]: 50.2% | inhibition (Nitric oxide synthase 1 [2]): 2.97%

CCCC(=O)N1CCC(c2ccccc2N)=N1
inhibition (Nitric oxide synthase 1 [2]): 52.4%
